Results on 80 molecules are retold here after PubChem BioAssay AID1385 (PCMD, 2008).

The campaign covered roughly 200,000 compounds. About 170 (0.085%) were called active. The full list was thinned out, with actives kept by preference. Values without a mark were called inactive.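 Rule for the calls: active = inhibition above 40% at the single screening dose; inactive = the rest.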

Chain of DNA repair protein RAD51 homolog 1 (Homo sapiens) (Q06609 whole entry, looked up): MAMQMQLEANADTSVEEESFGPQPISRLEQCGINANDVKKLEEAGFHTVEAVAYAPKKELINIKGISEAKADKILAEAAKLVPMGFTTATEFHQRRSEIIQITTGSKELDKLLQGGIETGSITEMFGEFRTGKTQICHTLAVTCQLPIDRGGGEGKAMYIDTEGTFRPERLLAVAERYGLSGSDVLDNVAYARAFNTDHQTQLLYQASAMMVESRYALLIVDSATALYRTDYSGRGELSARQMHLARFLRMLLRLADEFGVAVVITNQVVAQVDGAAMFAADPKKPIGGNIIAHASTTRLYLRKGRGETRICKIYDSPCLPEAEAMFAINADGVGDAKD

The assay has as its target DNA repair protein RAD51 homolog 1 (Homo sapiens) (UniProt Q06609). Put plainly: blockers of RAD51-mediated homologous recombination – biochemical, fluorescence, primary screen (AID 1385).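 Note: 0% = DMSO control wells and 100% = blanks with heterologous ssDNA.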 Conditions: hRad51 DNA strand exchange, fluorescence dequenching; at 10 µM; active compounds read high. Put shortly: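 material = hRad51 filaments on single-stranded DNA | reagent = Donor/quencher-labelled 47-bp dsDNA substrate | compound = 10 µM final, single point | schedule = strand-exchange reaction 15 min at room temperature | measured by = fluorescein emission 520 nm, excitation 485 nm | read-out basis = % inhibition versus plate control and blank means | benchmarks = plate controls and plate blanks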
With `O=C(NCCN1CCOCC1)c1ccc2c(c1)N(Cc1ccc(Cl)cc1)CCS2`, the inhibition (as a rule, the change of the read-out against control, counted positive when it falls) was 22.5%.

In the case of `COC(=O)c1cc(C(=O)OCC(=O)Nc2cc(C)on2)cc([N+](=O)[O-])c1`, the inhibition is -19.8%.

In the case of `CCOc1cc2c(Cl)ncnc2c(OCC)c1OCC`, the inhibition is -5.3%.

Take `Cn1c(=O)c2c(-c3cccc(Br)c3)c(C#N)c(N)nc2n(C)c1=O`: the inhibition is 4.26%.

For the molecule `Fc1ccc(-c2csc(-c3ccc(C4SCCS4)cc3)n2)cc1F`, the inhibition was 1.29%.

For the molecule `O=C(NC1C2CC3CC(C2)CC1C3)c1ccc(N2CCNCC2)c([N+](=O)[O-])c1` (stereo not given), the inhibition was -5.43%.

Regarding `CCn1c(SCC(=O)Nc2sc(C)c(C)c2C#N)nnc1C1CC1`, the inhibition was -26.7%.

Take `Cc1nc(-c2ccc(Cl)cc2)sc1C1(C)CC(c2ccc(Br)cc2)=NO1` (stereo not given): the inhibition was -6.72%.

In the case of `CCC(C)(NC(=O)c1ccccn1)C(=O)NC1CCCCC1` (stereo not given), the inhibition is 14.2%.

For `O=C(C1=C(O)C(=O)N(CCOCCO)C1c1ccccn1)c1cccs1` (stereo not given), the inhibition is 21.9%.

Regarding `CC(C)(C)c1cc(NC(=O)NN2CCOCC2)nn1-c1c(Cl)cc(Cl)cc1Cl`, the inhibition is -14%.

Consider `Oc1c(Br)cc(/C=N/NC(=S)NCC2CCCO2)cc1Br` (stereo not given), for which the inhibition is -9.24%.

With `CCC(CC)c1nnc(NC(=O)c2nn(C)c(=O)c3ccccc23)s1`, the inhibition is 6.66%.

On to `NC(=O)c1ccc(NC(=O)COC(=O)c2ccc([N+](=O)[O-])cc2)cc1`, for which the inhibition was -14.5%.

Consider `COc1ccccc1N1CCN(C(=O)CSc2ncnc3c2cnn3-c2ccc(C)c(C)c2)CC1`, for which the inhibition was -12.6%.

On to `OC(CNCc1ccc2c(c1)OCO2)COc1ccccc1` (stereo not given), for which the inhibition is 1.14%.

Regarding `CC(C)CC(=O)NC(=S)NCc1ccccc1`, the inhibition is 1.47%.

As for `Fc1ccccc1/C=N/n1c(-c2cccnc2)n[nH]c1=S`, the inhibition was 5.39%.

For the molecule `COC(=O)c1ccc(COc2cc([N+](=O)[O-])cc3cccnc23)cc1`, the inhibition is -2.29%.

`CC(C)S(=O)(=O)c1csc(NC(=O)Nc2ccc(Cl)cc2)c1Cl`: the inhibition was -3.14%.

With `Cc1cc(N2CCN(c3ccccc3)CC2)nc(N2CCOCC2)n1`, the inhibition is 26.8%.

With `CC(OC(=O)c1ccc(NS(=O)(=O)c2ccc3[nH]c(=O)[nH]c3c2)cc1)C(=O)Nc1cccc(Cl)c1Cl` (stereo not given), the inhibition is 1.25%.

On to `CCCN(CCC)S(=O)(=O)c1ccc(C(=O)N2CC3CCC(CC3)C2)cc1`, for which the inhibition was 4.87%.

Regarding `CCn1c(SCC(=O)N/N=C/c2ccccc2OCC(=O)O)nnc1-c1ccc(C(C)(C)C)cc1`, the inhibition was 8.66%.

On to `COC(=O)c1sccc1NC(=O)CC1C(=O)NCCN1C(=O)Nc1ccc(F)cc1F` (stereo not given), for which the inhibition was 1.89%.

As to `N#Cc1c(NCCO)ccc([N+](=O)[O-])c1NCCO`, the inhibition was 16.9%.

Turning to `Cc1ncn2cc(-c3ccc(Cl)cc3Cl)[nH]c(=O)c12`, the inhibition is -9.91%.

For the molecule `Cc1ccsc1/C=N/NC(=O)Cc1cc(=O)[nH][nH]1`, the inhibition is 16.7%.

In the case of `O=C1NNC(c2ccccc2)=N/C1=C\c1ccc(Cl)cc1`, the inhibition was -17%.

Consider `CC(NCc1ccccc1OC1CCCC1)c1ccccc1` (stereo not given), for which the inhibition was 15.6%.

For `CCOC(=O)c1c(N)sc2c1CCCC2=O`, the inhibition is 10.5%.

As for `COc1ccccc1-c1c(C#N)c(N)nc2c1CCC2`, the inhibition is -0.29%.

Regarding `COc1cccc(CC(=O)Nc2ccc(-c3csc(C)n3)cc2)c1`, the inhibition was 6%.

Turning to `O=C(Nc1ccccc1)C1CC(=O)n2c(nc3ccccc32)N1` (stereo not given), the inhibition was 1.59%.

As for `CCN(CC)c1ccc(NC(=O)C2CCC(CNc3c(N4CCCC4)c(=O)c3=O)CC2)c(C)c1` (stereo not given), the inhibition is 15.6%.

Take `Cc1ccc(CNC(=O)c2ccc3c(c2)S(=O)(=O)c2ccccc2C3=O)cc1`: the inhibition was 3.71%.

For `CCC(=O)NC(=Nc1nc2ccccc2s1)NC(=O)CC`, the inhibition is -4.35%.

Consider `O=c1cc(CCl)nc2scc(-c3ccccc3)n12`, for which the inhibition is -3.51%.

`C=CCN1CC(C)/C(=N\O)CC1C` (stereo not given): the inhibition is -1.92%.

`COCCn1c(SCC(=O)c2[nH]c(C)c(C(C)=O)c2C)nc2ccccc2c1=O`: the inhibition is -4.09%.

Take `COc1cccc(Nc2nc(N)c([N+](=O)[O-])c(NCc3ccco3)n2)c1`: the inhibition is 1.8%.

For `O=[N+]([O-])c1ccc2c(c1)C(O)n1nc(-c3ccccc3)nc1S2` (stereo not given), the inhibition was 0.18%.

As for `Cc1cc(NC(=O)OC(C)C)ccc1-c1ccc(NC(=O)OC(C)C)cc1C`, the inhibition was -19.8%.

`CC(C)CC(=O)N/C(N)=N/c1nc2ccccc2s1`: the inhibition is 82.8% (active).

For `CC(O)c1nc2c(c(=O)n(C)c(=O)n2C)n1C` (stereo not given), the inhibition is -23.8%.

Consider `CN(C)S(=O)(=O)c1ccc(Cl)c(NC(=O)COC(=O)CC(NC(N)=O)c2ccc(Cl)cc2)c1` (stereo not given), for which the inhibition was -44.1%.

As for `CCOC(=O)c1cc(C)nc(S(C)(=O)=O)c1C#N`, the inhibition is 16%.

Consider `O=S(=O)(Nc1ccc(Cl)cn1)c1cnc(Cl)c(Br)c1`, for which the inhibition is 12%.

With `C/C(Cc1ccccc1)=N\NC(=O)CNC(=O)c1ccccc1Cl`, the inhibition was 11.3%.

Take `Cc1cc(C(=O)OCC(=O)Nc2nccs2)c2ccccc2n1`: the inhibition is -4.52%.

For `CC1(C)C2CC[C@]3(C)C(CC=C4[C@@H]5C[C@@](C)(CO)CC[C@]5(C(=O)O)CC[C@]43C)[C@@]2(C)CC[C@@H]1O` (stereo not given in full), the inhibition was 6.09%.

For `CCCc1ccc(C(=O)[C@@H]2[C@@H](C(C)=O)N3c4ccc(F)cc4C=C[C@@H]3[C@@]23C(=O)Nc2ccccc23)cc1`, the inhibition is 10.1%.

Turning to `NNC(=O)c1cccc(COCC(F)(F)C(F)F)c1`, the inhibition was 8.15%.

For the molecule `Nc1ccccc1C(=O)NC1CCCCNC1=O` (stereo not given), the inhibition is 11.6%.

As to `CC(C)CCN1NC2(CCC(C)CC2)NC1=S` (stereo not given), the inhibition was 7.9%.

As to `NC(=O)c1ccc(-c2csnn2)cc1`, the inhibition was 9.52%.

For the molecule `Nc1c(Cl)cc(S(N)(=O)=O)cc1S(N)(=O)=O`, the inhibition is 3.22%.

As to `COc1ccc2nc(NC(=O)NC3CCCCC3)sc2c1`, the inhibition was -16.2%.

As for `CCn1c(=O)c2cc(C(=O)Nc3cccc(C(C)=O)c3)sc2c2ccccc21`, the inhibition was -1.26%.

On to `Cc1nnc(Nc2ccccc2F)s1`, for which the inhibition was 21.3%.

Take `NS(=O)(=O)c1ccc(NC(=O)COC(=O)c2cc3ccccc3oc2=O)cc1`: the inhibition was 3.3%.

On to `CC(C)c1cc(CN2CCOCC2)cc(C(C)C)c1O`, for which the inhibition was -12.3%.

On to `Clc1ccc(C[n+]2cc(-c3ccccc3)n3c2CCC3)cc1`, for which the inhibition was 18.9%.

Regarding `O=C1N=C(N2CCc3ccccc3C2)S/C1=C\c1ccc(O)cc1`, the inhibition is -11.2%.

Regarding `CCC(C)(C)NC(=O)C(c1ccc(O)cc1)N(C(=O)Cn1nnc2ccccc21)c1ccc(NC(C)=O)cc1` (stereo not given), the inhibition is -8.67%.

As for `Cc1ccc(Nc2c3c(nc4ccccc24)CCC3)cc1`, the inhibition was 16.7%.

Turning to `CNC1(c2nnnn2-c2c(C)cccc2C)CCOC(C)(C)C1` (stereo not given), the inhibition is 5.82%.

On to `S=c1nc2ccccc2c2nc(-c3cccnc3)[nH]n12`, for which the inhibition is 1.9%.

For `COC(=O)[C@H](Cc1ccccc1)NC(=O)Nc1ccc(OC)cc1`, the inhibition is 7.38%.

Turning to `CC(C)(C)c1ccc(/C=C2\Oc3c(ccc(O)c3CN3CCN(CCO)CC3)C2=O)cc1`, the inhibition was -31.8%.

On to `COc1ccc(CN2CCOC2=O)cc1OC`, for which the inhibition is -3.27%.

On to `C/C=C/C(=O)Nc1ccc(N2CCN(c3ccc(C(F)(F)F)cn3)CC2)nc1`, for which the inhibition is 19.9%.

For `C=CCSc1nnc(NC(=O)c2ccc(NC(C)=O)cc2)s1`, the inhibition was 4.61%.

As for `O=S(=O)(c1ccccc1)N1CN(Cc2ccc(F)cc2)c2nc3ccccc3nc21`, the inhibition was 7.4%.

In the case of `Cc1nc(-c2ccccc2)sc1-c1nnc(C2CC2)o1`, the inhibition was 13.8%.

For `Cc1ccc(NC(=O)C/C(N)=N/O)cc1Cl`, the inhibition is -4.43%.

With `O=C1[C@@H]2C(c3cccnc3)=NO[C@@H]2C(=O)N1c1ccc(Cl)cc1Cl`, the inhibition was -42%.

Take `COCc1cc(=O)[nH]c(-c2ccc(C(F)(F)F)cc2)n1`: the inhibition was 7.88%.

With `CCNc1nc(NCC)nc(N/N=C/c2ccc(O)c(OC)c2)n1`, the inhibition was 5.6%.

Take `Nc1scc[n+]1Cc1cccc2cccnc12`: the inhibition was 9.86%.
